Published values from different studies.
Compare with care: the assays were run in different laboratories.
Effect on: enzyme activity
Mode: inhibitor
LCK phosphorylated: Tyrosine-protein kinase Lck, phosphorylated (LCK, Homo sapiens, UniProt P06239)
LCK: Tyrosine-protein kinase Lck (LCK, Homo sapiens, UniProt P06239)

SMILES | target | test | conditions | remaining activity [%]
COc1cc(Cl)c(C(=O)N[C@@H](CN[C@H]2CC[C@@H](N)CC2)Cc2ccc(C#N)cc2)cc1-c1ccc(CN[C@H](C)c2ccc(C)cc2)o1 | LCK phosphorylated |  | 1 µM | 85
Cc1[nH]c(/C=C2\C(=O)Nc3ccc(F)cc32)c(C)c1C(=O)N[C@H]1CCN(C(=O)N(C)C)C1 | LCK |  | 1 µM | 42
O=c1c2ccccc2[nH]c(=S)n1CCN1CCC(=C(c2ccc(F)cc2)c2ccc(F)cc2)CC1 | LCK |  | 0.5 µM | 99.5
CCCOc1ccc(OC)c(F)c1C(=O)c1ccc(C(=O)N[C@@H]2CNC[C@H]2NC(=O)c2ccc3[nH]ncc3c2)cc1 | LCK phosphorylated |  | 10 µM | 18
Cc1ccc(C(=O)Nc2ccc(CN3CCN(C)CC3)c(C(F)(F)F)c2)cc1C#Cc1cnc2cccnn12 | LCK |  | 23.5 nM | 0.8
COc1cc(Nc2cnc(C#N)c(O[C@H](C)CN(C)C)n2)ncc1-c1cnn(C)c1 | LCK | radiometric | 10 µM | 20
CC(C)N(CCC(=O)c1ccc2ccccc2c1)Cc1ccccc1 | LCK |  | 0.5 µM | 98.9
Oc1cccc(-c2nc(N3CCOCC3)c3oc4ncccc4c3n2)c1 | LCK |  | 10 µM | 85
O=C(Nc1cnn(-c2csc(C(=O)NC3COC3)c2)c1)Nc1c(F)cccc1Cl | LCK |  | 5 µM | 94.2
COc1cc2ncnc(Nc3cccc(Cl)c3)c2cc1OC | LCK |  | 0.5 µM | 74.9
CC(C)(C)c1nc(-c2cccc(NS(=O)(=O)c3c(F)cccc3F)c2F)c(-c2ccnc(N)n2)s1 | LCK | radiometric | 1 µM | 38
Nc1ncnc2occ(-c3ccc(NC(=O)Nc4cc(C(F)(F)F)ccc4F)cc3)c12 | LCK |  | 20 µM | 0.1
N#CCCc1ccc2c(c1)-c1[nH]c3ccc([N+](=O)[O-])cc3c1CC(=O)N2 | LCK |  | 0.5 µM | 78.2
Cn1c(=O)n(-c2ccc(C(C)(C)C#N)cc2)c2c3cc(-c4cnc5ccccc5c4)ccc3ncc21 | LCK |  | 10 µM | 54
Cc1ccc(NC(=O)c2ccc(CN3CCN(C)CC3)cc2)cc1Nc1nccc(-c2cncc(-c3oncc3C)c2)n1 | LCK |  | 0.5 µM | ≤ 50
Cc1ccc(NC(=O)c2ccc(C)c(C(F)(F)F)c2)cc1C#Cc1nn(C2CCC(O)CC2)c2ncnc(N)c12 (stereo not drawn) | LCK phosphorylated |  | 10 µM | 0
Cc1cnc(NC2CCOCC2)nc1-n1cnc(C(=O)NC(CN)c2cc(F)cc(Cl)c2)c1 (stereo not drawn) | LCK | radiometric | 1 µM | 100
CCN(CC)CCNC(=O)c1c(C)[nH]c(/C=C2\C(=O)Nc3ccc(Cl)cc32)c1C | LCK |  | 0.5 µM | 11.8
CCN(CC)c1ccc(C2=NNC(=O)CC2C)cc1[N+](=O)[O-] (stereo not drawn) | LCK phosphorylated |  | 10 µM | 104
COc1cc2c(N3CCN(C(=O)Nc4ccc(OC(C)C)cc4)CC3)ncnc2cc1OCCCN1CCCCC1 | LCK |  | 0.5 µM | 87.1
CC(C)(C)C(=O)c1sc(NC2CCCCC2)nc1N | LCK |  | 10 µM | 85
